Laboratory results taken from ChEMBL document CHEMBL2434844, “Synthesis, antimicrobial, antioxidant activities of novel 6-aryl-5-cyano thiouracil derivatives” (Eur J Med Chem, 2013).
≈ marks a conversion by molar mass, not a printed value. Calls of active or inactive are those of the source. The calls are words filed in the database; no cut-off is given here.

Legend:
[1] = test system: Escherichia coli; assay: Antibacterial activity against Escherichia coli ATCC 11775 at 10 mg/disc after 48 hrs by disc-diffusion method; type: functional, DSM 30083 = JCM 1649
Procedure, shortened: (§1)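 Disc diffusion per Bauer method under NCCLS conditions on nutrient agar/Mueller-Hinton agar. Compound dissolved in sterile DMSO at 10 mg/mL, filtered 0.2 µm, stored frozen at -15 °C; 10 mg/disc in DMSO applied. DMSO control. Inhibition zone diameter measured in mm after 48 h incubation at 28 °C.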

[2] = test system: Bacillus cereus; assay: Antibacterial activity against Bacillus cereus ATCC 14579 after 24 hrs by microdilution technique; type: functional
Procedure, shortened: (§2)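 MIC by agar microdilution on Mueller-Hinton agar per NCCLS 1997. Bacteria subcultured overnight at 37 °C on MHA, Candida on SDA at 35 °C for 24-48 h, each passaged at least twice. Incubated 37 °C in humid chamber, read after 24 h.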

[3] = test system: Escherichia coli; assay: Antibacterial activity against Escherichia coli ATCC 11775 after 24 hrs by microdilution technique; type: functional; procedure, shortened: as §2
[4] = test system: Aspergillus flavus; assay: Antifungal activity against Aspergillus flavus ATCC 11495 after 24 hrs by microdilution technique; type: functional
[5] = test system: Candida albicans; assay: Antifungal activity against Candida albicans ATCC 26555 after 24 hrs by microdilution technique; type: functional; procedure, shortened: as §2
[6] = test system: Candida albicans; assay: Antifungal activity against Candida albicans ATCC 26555 at 10 mg/disc after 48 hrs by disc-diffusion method; type: functional; procedure, shortened: as §1
[7] = test system: Radical scavenging activity; assay: Antioxidant activity assessed as DPPH free radical scavenging activity after 20 mins by UV-visible spectrophotometric analysis; type: functional
Procedure, shortened: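 Kept in the dark at room temperature for 20 min, then absorbance read at 517 nm against DPPH blank, DMSO baseline. % scavenging = [(Ac−At)/Ac]×100; IC50 (µg/mL) from concentration plot; mean ± SEM, n=3, 8 replica each.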

[8] = test system: Bacillus cereus; assay: Antibacterial activity against Bacillus cereus ATCC 14579 at 10 mg/disc after 48 hrs by disc-diffusion method; type: functional; procedure, shortened: as §1
[9] = test system: Staphylococcus aureus; assay: Antibacterial activity against Staphylococcus aureus ATCC 12600 after 24 hrs by microdilution technique; type: functional; procedure, shortened: as §2
[10] = test system: Staphylococcus aureus; assay: Antibacterial activity against Staphylococcus aureus ATCC 12600 at 10 mg/disc after 48 hrs by disc-diffusion method; type: functional; procedure, shortened: as §1
[11] = test system: Aspergillus flavus; assay: Antifungal activity against Aspergillus flavus ATCC 11495 at 10 mg/disc after 48 hrs by disc-diffusion method; type: functional; procedure, shortened: as §1
[12] = test system: Bacillus cereus; assay: Antibacterial activity against Bacillus cereus ATCC 14579 at 10 mg/ml after 48 hrs by disc-diffusion method; type: functional; settings: ATCC 14579, 48 h, read-out: DIZ
Procedure, shortened: (§3)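 Disc-diffusion reference: penicillin at 10 mg/mL on nutrient agar/Mueller-Hinton agar per Bauer method; inhibition zone diameter (mm) read after 48 h at 28 °C.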

[13] = test system: Escherichia coli; assay: Antibacterial activity against Escherichia coli ATCC 11775 at 10 mg/ml after 48 hrs by disc-diffusion method; type: functional; settings: DSM 30083 = JCM 1649, 48 h, read-out: DIZ; procedure, shortened: as §3
[14] = test system: Staphylococcus aureus; assay: Antibacterial activity against Staphylococcus aureus ATCC 12600 at 10 mg/ml after 48 hrs by disc-diffusion method; type: functional; settings: ATCC 12600, 48 h, read-out: DIZ; procedure, shortened: as §3
[15] = test system: Aspergillus flavus; assay: Antifungal activity against Aspergillus flavus ATCC 11495 at 50 ug/ml after 48 hrs by disc-diffusion method; type: functional; settings: ATCC 11495, 48 h, read-out: DIZ
Procedure, shortened: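 Disc diffusion per Bauer et al., following NCCLS conditions, on nutrient agar or Mueller-Hinton agar. Compounds were dissolved in sterile DMSO at 10 mg/mL stock, filtered at 0.2 µm and stored frozen at -15 °C. Test discs carried 10 mg/disc in DMSO, and fluconazole reference was 50 µg/mL. After 48 h incubation at 28 °C, inhibition zone diameter was read in mm.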

[16] = test system: Candida albicans; assay: Antifungal activity against Candida albicans ATCC 26555 at 50 ug/ml after 48 hrs by disc-diffusion method; type: functional; settings: ATCC 26555, 48 h, read-out: DIZ

SMILES	diameter of the inhibition zone (DIZ) [1]	MIC ([2]; ATCC 14579, 24 h)	MIC ([3]; DSM 30083 = JCM 1649, 24 h)	MIC [4]	MIC [5]	diameter of the inhibition zone (DIZ) [6]	Activity [7]	IC50 [7]	diameter of the inhibition zone (DIZ) [8]	MIC ([9]; ATCC 12600, 24 h)	diameter of the inhibition zone (DIZ) [10]	diameter of the inhibition zone (DIZ) [11]	diameter of the inhibition zone (DIZ) ([1]; DSM 30083 = JCM 1649)	MIC [2]	MIC ([3]; DSM 30083 = JCM 1649)	MIC ([4]; ATCC 11495, 24 h)	further results
COc1cc(-c2[nH]c(=S)nc(NN)c2C#N)cc(OC)c1OC	12 mm	64 µg/mL (≈ 192 µM)	32 µg/mL (≈ 96 µM)	inactive	inactive	inactive	Dose-dependent effect	6.21 µg/mL (≈ 18.6 µM)	10 mm	64 µg/mL (≈ 192 µM)	11 mm	inactive					
Cc1nnc2c(C#N)c(-c3ccc(F)cc3)[nH]c(=S)n12				inactive	inactive	inactive	Dose-dependent effect	72.03 µg/mL (≈ 252 µM)	inactive		inactive	inactive	inactive	inactive	inactive		MIC [9]: inactive
N#Cc1c(-c2ccc(F)cc2)[nH]c(=S)n2c(=O)[nH]nc12				inactive	inactive	inactive	Dose-dependent effect	19.62 µg/mL (≈ 68.3 µM)	inactive	32 µg/mL (≈ 111 µM)	12 mm	inactive	inactive	inactive	inactive		
O=C1O[C@H]([C@@H](O)CO)C(O)=C1O [ASCORBIC ACID]							Dose-dependent effect	10 µg/mL (≈ 56.8 µM)									
N#Cc1c(-c2ccc(F)cc2)[nH]c(=S)n2c(=O)c(=O)[nH]nc12					inactive	inactive	Dose-dependent effect	14.72 µg/mL (≈ 46.7 µM)	inactive	32 µg/mL (≈ 101 µM)	14 mm	18 mm	inactive	inactive	inactive	16 µg/mL (≈ 50.7 µM)	
N#Cc1c(N/N=C/c2ccccc2)nc(=S)[nH]c1-c1ccc(F)cc1	19 mm	16 µg/mL (≈ 45.8 µM)	16 µg/mL (≈ 45.8 µM)			19 mm	Dose-dependent effect	13.8 µg/mL (≈ 39.5 µM)	22 mm	16 µg/mL (≈ 45.8 µM)	24 mm	19 mm				16 µg/mL (≈ 45.8 µM)	MIC ([5]; ATCC 26555, 24 h): 16 µg/mL (≈ 45.8 µM)
CC1(C)S[C@@H]2[C@H](NC(=O)Cc3ccccc3)C(=O)N2[C@H]1C(=O)O [PENICILLIN G]		32 µg/mL (≈ 95.7 µM)								16 µg/mL (≈ 47.8 µM)							zone of inhibition at 10000 µg/mL [12]: 13 mm; zone of inhibition at 10000 µg/mL [13]: 12 mm; zone of inhibition at 10000 µg/mL [14]: 16 mm
COc1cc(-c2[nH]c(=S)n3c(C)nnc3c2C#N)cc(OC)c1OC				inactive	inactive	inactive	Dose-dependent effect	31.15 µg/mL (≈ 87.2 µM)	inactive		inactive	inactive	inactive	inactive	inactive		MIC [9]: inactive
OC(Cn1cncn1)(Cn1cncn1)c1ccc(F)cc1F [FLUCONAZOLE]																16 µg/mL (≈ 52.2 µM)	zone of inhibition at 50 µg/mL [15]: 21 mm; MIC ([5]; ATCC 26555, 24 h): 16 µg/mL (≈ 52.2 µM); zone of inhibition at 50 µg/mL [16]: 20 mm
COc1ccc(/C=N/Nc2nc(=S)[nH]c(-c3ccc(F)cc3)c2C#N)cc1	19 mm	16 µg/mL (≈ 42.2 µM)	16 µg/mL (≈ 42.2 µM)			18 mm	Dose-dependent effect	12.68 µg/mL (≈ 33.4 µM)	21 mm	16 µg/mL (≈ 42.2 µM)	23 mm	18 mm				16 µg/mL (≈ 42.2 µM)	MIC ([5]; ATCC 26555, 24 h): 16 µg/mL (≈ 42.2 µM)
COc1cc(-c2[nH]c(=S)n3c(=O)[nH]nc3c2C#N)cc(OC)c1OC				inactive	inactive	inactive	Dose-dependent effect	9.34 µg/mL (≈ 26 µM)	inactive	64 µg/mL (≈ 178 µM)	10 mm	inactive	inactive	inactive	inactive		
Cc1nnc2c(C#N)c(-c3ccc(Br)cc3)[nH]c(=S)n12				inactive	inactive	inactive			inactive		inactive	inactive	inactive	inactive	inactive		MIC [9]: inactive
Cc1cc(C)n(-c2nc(=S)[nH]c(-c3ccc(Br)cc3)c2C#N)n1	11 mm	32 µg/mL (≈ 82.8 µM)	32 µg/mL (≈ 82.8 µM)	inactive	inactive	inactive			12 mm	32 µg/mL (≈ 82.8 µM)	12 mm	inactive					
N#Cc1c(NN)nc(=S)[nH]c1-c1ccc(F)cc1	14 mm	64 µg/mL (≈ 245 µM)	32 µg/mL (≈ 122 µM)		inactive	inactive	Dose-dependent effect	15.24 µg/mL (≈ 58.3 µM)	12 mm	16 µg/mL (≈ 61.2 µM)	15 mm	13 mm				32 µg/mL (≈ 122 µM)	
COc1cc(-c2[nH]c(=S)n3c(=O)c(=O)[nH]nc3c2C#N)cc(OC)c1OC					inactive	inactive	Dose-dependent effect	8.55 µg/mL (≈ 22.1 µM)	inactive	32 µg/mL (≈ 82.6 µM)	14 mm	17 mm	inactive	inactive	inactive	16 µg/mL (≈ 41.3 µM)	
COc1cc(-c2[nH]c(=S)n3ncnc3c2C#N)cc(OC)c1OC	6 mm	128 µg/mL (≈ 373 µM)	128 µg/mL (≈ 373 µM)			8 mm			5 mm	128 µg/mL (≈ 373 µM)	7 mm	7 mm				256 µg/mL (≈ 746 µM)	MIC ([5]; ATCC 26555, 24 h): 128 µg/mL (≈ 373 µM)
COc1cc(-c2[nH]c(=S)n3cnnc3c2C#N)cc(OC)c1OC	13 mm	16 µg/mL (≈ 46.6 µM)	16 µg/mL (≈ 46.6 µM)			17 mm			18 mm	16 µg/mL (≈ 46.6 µM)	21 mm	18 mm				16 µg/mL (≈ 46.6 µM)	MIC ([5]; ATCC 26555, 24 h): 16 µg/mL (≈ 46.6 µM)
